An excerpt weighted towards active compounds, which were near 5.9% of everything screened.
T cruzi growth-1: T. cruzi proliferation inhibition | T. cruzi beta-gal in NIH3T3, GalScreen luminescence, 90 h | inhibition, % at 8.34 µM | hit rate 5.9% among 77,000;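 active = mean inhibition above about 93%, with at least 55% of replicates each passing it, limit read from the data, passing the limit was not always enough; inconclusive = only one of those two conditions holds; inactive = neither condition holds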
GASC1 inh: blocks human GASC-1 (KDM4C) demethylase activity; GST-KDM4C 2-372, H3K9me3 peptide, LANCE TR-FRET; Q9H3R0; hit rate 0.15% among 96,000; inhibition, % at 12.5 µM;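 active = mean replicate inhibition above about 25%, with at least 55% of replicates also reaching it, limit read from the data, passing the limit was not always enough; inconclusive = only one of those two conditions met; inactive = neither condition met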
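Material: N-terminal GST-fused human GASC-1 (KDM4C) fragment, residues 2-372. Input: 10 nM enzyme. Incubation: enzyme reaction 30 min, then detection 60 min, both room temperature. Doses: one test concentration per compound. Read-out basis: inhibition from TR-FRET ratio decrease. Detection: LANCE TR-FRET, excitation 340 nm, emissions 618 and 671 nm.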
IDH1 mut inh: inhibitors of human IDH1 R132H; hit rate 0.18% among 70,000; inhibition, % at 10 µM; AID 624101; IDH1 R132H reductase, diaphorase/resazurin fluorescence, 60 min; in the data active = inhibition above about 34%; inconclusive = no clear call, values can overlap the other calls; inactive = below about 11%;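 note: 0% = DMSO and 100% = no enzyme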
Target sequence (O75874 whole entry R132H): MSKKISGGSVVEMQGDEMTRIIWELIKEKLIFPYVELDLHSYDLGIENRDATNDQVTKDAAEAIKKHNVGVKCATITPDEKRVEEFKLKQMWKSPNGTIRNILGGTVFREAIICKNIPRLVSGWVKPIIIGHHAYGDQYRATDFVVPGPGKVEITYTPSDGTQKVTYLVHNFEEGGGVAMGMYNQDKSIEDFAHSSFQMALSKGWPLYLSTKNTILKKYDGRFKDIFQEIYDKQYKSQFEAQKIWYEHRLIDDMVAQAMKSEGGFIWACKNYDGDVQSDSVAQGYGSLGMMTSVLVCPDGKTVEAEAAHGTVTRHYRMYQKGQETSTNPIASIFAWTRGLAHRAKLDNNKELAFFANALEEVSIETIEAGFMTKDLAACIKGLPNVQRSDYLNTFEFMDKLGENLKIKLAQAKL
Pf Dd2 growth: blocks growth of Plasmodium falciparum Dd2 parasites | hit rate 2.3% among 94,000 | activity change, % at 10 µM | P. falciparum Dd2 growth, SYBR Green, 72 h; hits give low values | AID 1159554; in the data active = activity change below about -80%; inconclusive = no clear call, values can overlap the other calls
T cruzi growth-2: inhibitors of T. cruzi proliferation; shares compounds with T cruzi growth-1; T. cruzi beta-gal in NIH3T3, GalScreen luminescence, 90 h; inhibition, % at 8.35 µM; hit rate 72% among 5,600; AID 651739;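 active = mean replicate inhibition above about 95% and at least 55% of replicates individually reaching it, limit read from the data; inconclusive = only one of the two criteria is met; inactive = neither criterion is met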
T cruzi growth-3: Trypanosoma cruzi proliferation inhibition; hit rate 21% among 5,600; inhibition, % at 2.09 µM; T. cruzi beta-gal in NIH3T3, GalScreen luminescence, 90 h; AID 651740; shares compounds with T cruzi growth-1;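 active = mean inhibition above about 95%, with at least 55% of replicates also reaching it, limit read from the data; inconclusive = meets just one of the two conditions; inactive = meets neither condition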;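 note: plate controls were neutral control median for no effect and positive control median for full effect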
NIH3T3 tox: cytotoxicity in mouse NIH/3T3 fibroblasts; shares compounds with T cruzi growth-1; NIH/3T3 viability, CellTiter-Glo ATP luminescence, 90 h; cytotoxicity (signal decrease), % at 8.35 µM; hit rate 14% among 5,600; AID 651742;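 active = mean signal decrease across replicates above about 35% based on untreated-well scatter, with enough replicates individually passing, limit read from the data; inconclusive = no rule stated though some were filed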;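 note: 0% = median of neutral control wells and 100% = median of positive control wells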
3T3 cytotox 2: cytotoxicity in mouse NIH/3T3 fibroblasts | inhibition, % at 24.9 µM | NIH/3T3 viability, CellTiter-Glo ATP luminescence, 90 h | AID 651744 | shares compounds with T cruzi growth-1 | hit rate 56% among 5,600;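 active = mean loss of cell viability signal at or above a set limit, and enough replicates individually reaching it; inconclusive = meets only the mean limit or only the replicate share; inactive = meets neither condition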;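 note: 0% = median of neutral control wells and 100% = median of positive control wells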
Active calls of the source: *; ? = inconclusive; / = not tested or not shown.

SMILES | T cruzi growth-1 | GASC1 inh | IDH1 mut inh | Pf Dd2 growth | T cruzi growth-2 | T cruzi growth-3 | NIH3T3 tox | 3T3 cytotox 2
Cn1cnc(CCNC(=O)C[C@@H]2CC[C@@H]3[C@H](COC[C@H](O)CN3C(=O)Nc3ccc(C(F)(F)F)cc3)O2)c1 | 107* | -1 | / | -16 | 45 | -42 | 19 | 24
Cc1noc(C)c1NC(=O)Nc1ccc2c(c1)CC(=O)N([C@@H](C)CO)C[C@@H](C)[C@@H](CN(C)C(=O)Nc1ccc3c(c1)OCO3)O2 | 6 | 0 | 7 | 27 | / | / | / | /
C[C@@H]1CCCCO[C@@H](CN(C)C(=O)Nc2ccc3c(c2)OCO3)[C@H](C)CN([C@H](C)CO)C(=O)c2cc(NC(=O)Nc3cccc4ccccc34)ccc2O1 | / | -1 | 4 | -12 | / | / | / | /
Cc1ccccc1S(=O)(=O)N1CCCCN2[C@H](CO)[C@H](c3ccc(-c4cccc(F)c4)cc3)[C@@H]2C1 | 81 | -2 | / | -14 | / | / | / | /
CO[C@@H](CN(C)C(=O)Nc1ccc(Cl)cc1)[C@@H](C)CN(Cc1ccccc1Cl)[C@@H](C)CO | 109* | 0 | 0 | -55 | 102* | 49 | 39* | 54*
COc1ccc(NC(=O)N2CCCCN3[C@H](CO)[C@H](c4ccc(C#Cc5ccccc5)cc4)[C@H]3C2)cc1 | 62 | / | / | -48 | / | / | / | /
C[C@@H]1CN([C@@H](C)CO)C(=O)c2c(c3ccccc3n2C)-c2ccccc2CO[C@@H]1CN(C)S(=O)(=O)c1ccc(Cl)cc1 | 100* | 0 | 0 | -87* | 98* | 102* | 3 | 66*
C[C@H]1CN([C@@H](C)CO)S(=O)(=O)c2ccc(C#Cc3ccc(F)cc3)cc2O[C@H]1CN(C)C(=O)NC1CCCCC1 | 71 | 1 | / | -37 | / | / | / | /
COc1ccc(NC(=O)Nc2ccc3c(c2)C(=O)N([C@@H](C)CO)C[C@H](C)[C@@H](CN(C)Cc2ccc(Cl)c(Cl)c2)OCCCC[C@H](C)O3)cc1 | 124* | 0 | 2 | -29 | 99* | 113* | 16 | 21
CN(C)C(=O)c1ccc(-c2ccc3c(c2)[C@@H]2[C@@H](CCN2C(=O)Cc2ccccn2)[C@H](CO)N3C)cc1 | 104* | 0 | / | -67 | 104* | 62 | -23 | 5
CC(C)CC#Cc1ccc2c(c1)O[C@H](CN(C)S(=O)(=O)c1cccc(F)c1)[C@H](C)CN([C@@H](C)CO)S2(=O)=O | 118* | -3 | 8 | -54 | 88 | 100* | 13 | 60*
O=C(C1CC1)N1CCCCN2[C@@H](CO)[C@@H](c3ccc(C#CC4CCCC4)cc3)[C@@H]2C1 | 45 | 0 | / | -15 | / | / | / | /
O=C(Cn1ccc([N+](=O)[O-])n1)N1CCCc2ccccc21 | / | / | 2 | / | / | / | / | /
COc1ccc(S(=O)(=O)N(C)C[C@H]2Oc3cc(-c4ccccc4OC)ccc3S(=O)(=O)N([C@H](C)CO)C[C@@H]2C)cc1 | 123* | -2 | / | -74 | 100* | 46 | 47* | 57*
CC(C)CC#Cc1ccc2c(c1)O[C@H](CN(C)C(=O)C1CCC1)[C@@H](C)CN([C@H](C)CO)S2(=O)=O | 93 | -1 | / | -46 | / | / | / | /
C[C@H](CO)N1C[C@H](C)[C@H](CN(C)C(=O)Nc2cc(F)ccc2F)Oc2cc(-c3cccc(F)c3)ccc2S1(=O)=O | 83 | 0 | 0 | -65 | / | / | / | /
O=C(Cc1ccncc1)NCC[C@H]1CC[C@@H](NC(=O)C2CCOCC2)[C@H](CO)O1 | -29 | -1 | 0 | 11 | / | / | / | /
Cc1noc(C)c1S(=O)(=O)Nc1ccc2c(c1)C(=O)N([C@@H](C)CO)C[C@H](C)[C@H](CN(C)C(=O)CCCN(C)C)OCCCC[C@@H](C)O2 | 1 | 2 | 1 | 14 | / | / | / | /
CC(C)CC#Cc1ccc2c(c1)O[C@@H](CN(C)C(=O)NC1CCCC1)[C@@H](C)CN([C@@H](C)CO)S2(=O)=O | 120* | -1 | 0 | -21 | 101* | 84 | -19 | 104*
Cn1cnc(S(=O)(=O)N2CC[C@@H]3[C@H]2c2cc(-c4ccccc4)ccc2N[C@@H]3CO)c1 | ? | -1 | / | 0 | 110* | ? | -22 | 6
COc1ccc(S(=O)(=O)Nc2ccc3c(c2)CC(=O)N([C@H](C)CO)C[C@@H](C)[C@H](CN(C)Cc2ccc4c(c2)OCO4)O3)cc1 | 109* | 14 | 0 | 14 | 108* | 53 | 1 | 8
C[C@H]1CN([C@@H](C)CO)C(=O)Cc2cc(NC(=O)C3CCCCC3)ccc2O[C@@H]1CN(C)Cc1ccc2c(c1)OCO2 | 99* | 2 | 1 | -46 | 96* | 33 | -19 | 14
COc1cccc(C#Cc2ccc3c(c2)O[C@H](CN(C)C)[C@H](C)CN([C@H](C)CO)S3(=O)=O)c1 | -43 | -1 | 0 | -71 | / | / | / | /
CS(=O)(=O)N1[C@H](CO)[C@@H](c2ccc(C#CC3CCCC3)cc2)[C@@H]1C#N | 89 | -4 | / | -3 | / | / | / | /
C/C=C/c1ccc2c(c1)[C@@H]1[C@@H](CCN1S(=O)(=O)c1ccc(C)cc1)[C@@H](CO)N2 | 22 | 1 | / | -41 | / | / | / | /
SMILES | T cruzi growth-1 | GASC1 inh | IDH1 mut inh | Pf Dd2 growth | T cruzi growth-2 | T cruzi growth-3 | NIH3T3 tox | 3T3 cytotox 2
C[C@@H]1CN([C@H](C)CO)C(=O)CCCn2cc(nn2)CO[C@@H]1CN(C)C(=O)Nc1cccc(F)c1 | 11 | -1 | / | 9 | / | / | / | /
O=C(Nc1cccc(F)c1)N1CCCCN2[C@H](CO)[C@@H](c3ccc(C#Cc4cccnc4)cc3)[C@@H]2C1 | 105* | -2 | / | -28 | 109* | ? | 15 | 81*
C[C@@H]1CN([C@H](C)CO)C(=O)c2cc(-c3cccc(C(=O)N(C)C)c3)cnc2O[C@@H]1CN(C)S(=O)(=O)c1cccc(F)c1 | -78 | 0 | 14 | 8 | / | / | / | /
C[C@H](CO)N1C[C@H](C)[C@@H](CN(C)S(=O)(=O)c2ccc(F)cc2)OCCCC[C@H](C)Oc2ccc(NS(=O)(=O)c3ccc(Cl)cc3)cc2C1=O | 100* | 2 | 3 | -43 | ? | ? | 48* | 27*
C[C@H]1CCCCO[C@@H](CN(C)Cc2ccc(C(F)(F)F)cc2)[C@@H](C)CN([C@@H](C)CO)C(=O)c2cc(NC(=O)c3ccncc3)ccc2O1 | 24 | 0 | 3 | -47 | / | / | / | /
C[C@@H]1CCCCO[C@@H](CN(C)C(=O)Nc2ccc(C(F)(F)F)cc2)[C@@H](C)CN([C@H](C)CO)C(=O)c2cc(NS(=O)(=O)c3ccc(Cl)cc3)ccc2O1 | 88 | / | / | -19 | / | / | / | /
C[C@@H]1CN([C@@H](C)CO)S(=O)(=O)c2ccc(Br)cc2O[C@H]1CN(C)Cc1cccc(F)c1 | ? | 2 | / | -25 | 98* | 92 | 53* | 107*
COc1ccccc1C#Cc1cnc2c(c1)C(=O)N([C@@H](C)CO)C[C@@H](C)[C@@H](CN(C)C)O2 | -2 | -1 | 0 | -18 | / | / | / | /
